# Source: PubChem (Broad Institute)
# A selection: hits, their analogues and other compounds. The true share with any hit is near 2.5%.
# EWS-Fli block: EWS/Fli-driven NR0B1 reporter inhibitors, primary screen, A673 cells, NR0B1 luciferase, luminescence, MLPCN library; viability-normalised; AID 651661, 2012; 350,000 compounds, 0.67% hits; inhibition, % at 12.6 µM;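 active means mean inhibition of at least 50% after viability correction, with every replicate also passing that limit; inconclusive means mean reaches 50% but only one of two replicates passes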;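 further: firefly luciferase signal divided by Alamar Blue viability fluorescence both relative to DMSO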
# AF4-AF9 inh: inhibitors of AF4 peptide binding to AF9, primary screen, biochemical, AlphaScreen, biotin-AF4 peptide, FLAG-AF9, single point; AID 651704, 2012; Protein AF-9 (Homo sapiens), P42568; inhibition, % at 10 µM; 350,000 compounds, 0.47% hits;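 active means every replicate reaching a set inhibition limit, whatever the replicate mean, cut at about 25% in these data; inconclusive means mean inhibition reaches that limit but some replicates miss it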;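 further: 0% = plate neutral control median and 100% = total signal loss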
# Target sequence (P42568 whole entry, looked up): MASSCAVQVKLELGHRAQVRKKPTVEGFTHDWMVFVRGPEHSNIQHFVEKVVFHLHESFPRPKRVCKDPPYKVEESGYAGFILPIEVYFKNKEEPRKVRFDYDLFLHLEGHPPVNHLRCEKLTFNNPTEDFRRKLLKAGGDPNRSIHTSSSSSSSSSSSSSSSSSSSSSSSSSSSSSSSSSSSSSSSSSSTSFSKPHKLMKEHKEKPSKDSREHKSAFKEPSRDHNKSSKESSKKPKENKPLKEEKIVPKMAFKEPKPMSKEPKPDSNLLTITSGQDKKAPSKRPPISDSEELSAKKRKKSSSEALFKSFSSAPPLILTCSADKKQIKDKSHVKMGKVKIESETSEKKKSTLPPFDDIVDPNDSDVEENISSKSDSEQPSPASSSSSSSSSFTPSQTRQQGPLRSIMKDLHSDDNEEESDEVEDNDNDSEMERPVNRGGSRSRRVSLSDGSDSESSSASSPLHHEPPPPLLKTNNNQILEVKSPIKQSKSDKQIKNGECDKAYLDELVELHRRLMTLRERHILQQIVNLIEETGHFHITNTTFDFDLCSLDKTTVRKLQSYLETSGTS
# N-glyco inh: increase of ERlucT glycosylation luciferase signal, primary screen, N-linked glycosylation inhibitor project, D54 ERlucT cells, luminescence, set 2 | AID 588692, 2011 | 360,000 compounds, 0.23% hits | D54 ERlucT glycosylation luciferase reporter, 24 h; percent of 100 nM tunicamycin response | reporter increase, % at 12.5 µM;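 active means mean luciferase reporter signal, scaled so untreated is 0 and the glycosylation-blocking control 100, at or above a set limit in every replicate; inconclusive means mean reaches the limit but not every replicate does; inactive means mean below the limit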;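 further: luciferase carries N-glycosylation sites so blocking glycosylation raises the light; 0% = median of neutral control wells and 100% = median of 100 nM tunicamycin wells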
# PAX8 inh HTS: inhibitors of PAX8-driven TPO luciferase reporter, primary screen, RMG-I cells, single concentration. SteadyGlo, 24 h. inhibition, % at 12.6 µM. 360,000 compounds, 1.2% hits. AID 652154, 2013;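 active means mean replicate inhibition at least 60% with every replicate also reaching 60%; inconclusive means only one of the two criteria is met; inactive means mean below 60% and not all replicates reaching 60%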;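 further: luciferase light reporting Pax8 driven TPO promoter activity; plate controls were median of neutral control wells for no effect and mitoxantrone controls for full effect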
# HIV Env fusion: inhibitors of HIV-1 Env-driven cell-cell fusion, primary screen, HeLa-JRFL effector, CEM21 target cells, luciferase; inhibition, % at 12.3 µM; 360,000 compounds, 1.1% hits; AID 651610, 2012;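 active means mean replicate inhibition score of at least 50 and every replicate individually at or above 50; inconclusive means only one of the two criteria met; inactive means mean below 50 and not all replicates reaching 50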;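 further: 0% = plate neutral controls and 100% = maraviroc near 300 nM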
# FN deposition inh: inhibitors of fibronectin matrix deposition, primary screen, AH1F cells, Alexa488-fibronectin fluorescence, plate reader | 350,000 compounds, 0.086% hits | AH1F fibroblasts, overnight | inhibition, % at 12.6 µM | AID 743247, 2014;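 active means mean inhibition across replicates of 30% or more, regardless of how many single replicates reach that level; inconclusive means mean under 30% yet at least half of replicates reach 30%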;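 further: positive control wells lacked labelled fibronectin entirely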
#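 Assay system: AH1F fibroblasts assembling fluorescent fibronectin matrix; Amount: 10000 AH1F cells per well; Buffer or medium: DMEM, 2% serum; Probe or stimulus: Alexa488-fibronectin, 24 nM final in well; Doses: single compound dose, delivered by pin transfer; Incubation: 1 h adhesion, overnight exposure; Measured by: fluorescence 485/525 nm; Read-out: fibronectin deposition inhibition.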
# An asterisk follows results filed as active; i = inactive; ? = inconclusive; / = no result shown; [ ] = dose if it differs, or a comment.
SMILES,EWS-Fli block,AF4-AF9 inh,N-glyco inh,PAX8 inh HTS,HIV Env fusion,FN deposition inh
C[C@H]1CN([C@@H](C)CO)C(=O)c2cccc(NC(=O)Nc3ccccc3)c2O[C@@H]1CN(C)Cc1ccc(Cl)c(Cl)c1,-2,5,/,14,62*[16.7 µM],-2
O=C(NC[C@H]1CC[C@@H]2[C@@H](CN2S(=O)(=O)c2ccccc2[N+](=O)[O-])O1)C1CC1,8,-2,/,/,/,/
C=COC(=O)NC1CCc2cc(OC)c(OC)c(OC)c2-c2ccc(SC)c(=O)cc21 (stereo not given),29,9,12,65*,-384,0
Cc1noc(C)c1NC(=O)Nc1ccc2c(c1)CC(=O)N([C@H](C)CO)C[C@H](C)[C@@H](CN(C)S(C)(=O)=O)O2,/,-1,/,-38,/,/
Cc1noc(C)c1S(=O)(=O)N(C)C[C@@H]1OCCCC[C@H](C)Oc2ccc(NC(=O)Nc3ccc(F)cc3)cc2C(=O)N([C@H](C)CO)C[C@@H]1C,6,-2,/,61*,-114[16.7 µM],4
CO[C@@H]1CN(C)C(=O)c2cc(NS(=O)(=O)c3ccccc3F)ccc2OC[C@H](C)NC[C@H]1C,-2,-3,/,/,-17[16.7 µM],-17
CN1C(=O)c2cc(NC(=O)c3cccc(F)c3)ccc2OC[C@H]2O[C@@H](CC(=O)NC3CCC3)CC[C@@H]21,-4,-1,/,/,/,-11
O=C(Nc1ccccc1O)c1ccc(NS(=O)(=O)c2cccc3cccnc23)cc1,43,1,83*,28,-144,3
CC(C)NC(=O)Nc1cccc2c1O[C@H](CN(C)C(=O)NC(C)C)[C@@H](C)CN(C)C2=O,/,/,/,/,/,4
COC(=O)[C@@H]1Cc2c([nH]c3ccccc23)C(C)(C)N1C(=O)CCl,58*,-10,12,112*,-10,4
COc1cc(/C=C2\SC(=Nc3ccccc3OC)NC2=O)ccc1O,35,5,0,71*,-16,-5
O=C1/C(=C/c2ccccc2F)SC(=S)N1CC(=O)N1CCCCC1c1cccnc1 (stereo not given),10,-2,-8,100*,9,-4
O=C(C[C@@H]1CC[C@@H]2[C@H](COC[C@@H](O)CN2S(=O)(=O)c2ccc(Cl)cc2)O1)NCCN1CCCC1,4,-6,/,13,/,-6
COc1ccc(NC(=O)N(C)C[C@H]2OCCCC[C@H](C)Oc3ccc(NS(=O)(=O)c4ccccc4)cc3C(=O)N([C@H](C)CO)C[C@@H]2C)cc1,6,2,/,-18,-29[16.7 µM],5
CCC(C)(C)n1nnnc1C(c1ccc2ncccc2c1)N1CCCCCC1 (stereo not given),/,/,1,0,29*,0
COc1cccc(S(=O)(=O)N(C)C[C@@H]2OCc3cnnn3CCCC(=O)N([C@H](C)CO)C[C@H]2C)c1,4,0,0,6,-7,-12
NC(=O)CC(NC(=O)Cc1cccc2ccccc12)c1ccc(NC2CC3CCC2C3)c([N+](=O)[O-])c1 (stereo not given),5,3,-3,-7,29,8
CC(C)OC(=O)N(C)C[C@H]1OCc2ccccc2-c2c(n(C)c3ccccc23)C(=O)N([C@H](C)CO)C[C@H]1C,6,0,/,/,/,-2
COc1ccc2nc(NC(=O)C3CCN(S(=O)(=O)c4cccs4)CC3)sc2c1,/,/,-15,/,/,/
O=c1cc(C(Cl)(Cl)Cl)oc2c1ccc1ccccc12,/,/,5,98*,35,1
O=C(Nc1ccc(-c2nc3ccccc3o2)cc1)C1CCCO1 (stereo not given),/,/,-18,/,-156,/
C[C@H]1CN([C@@H](C)CO)C(=O)c2cccc(NC(=O)c3ccncc3)c2O[C@@H]1CN(C)S(=O)(=O)c1ccc(F)cc1,5,-4,/,-6,/,/
C[C@@H]1CN([C@H](C)CO)C(=O)c2cc(NC(=O)NC3CCCCC3)ccc2O[C@@H](C)CCCCO[C@@H]1CN(C)Cc1ccc(Cl)c(Cl)c1,10,5,/,71*,13[16.7 µM],-5
C[C@H]1CCCCO[C@H](CN(C)Cc2ccc(C(F)(F)F)cc2)[C@@H](C)CN([C@@H](C)CO)C(=O)c2cc(N(C)C)ccc2O1,-3,33*,/,16,29[16.7 µM],/
COc1cccc(N(C(=O)c2cnccn2)C(C(=O)NC2CCCCC2)c2ccc(Cl)cc2)c1 (stereo not given),/,/,0,19,i,-1
CCN(C[C@H]1N[C@@](C)(C(=O)OC)[C@H]2C(=O)N(Cc3ccccc3)C(=O)[C@@H]12)S(=O)(=O)c1ccc(C(C)(C)C)cc1,2,1,-3,3,84*,12
